Reference: ChEMBL document CHEMBL3769349, “Antiretroviral (HIV-1) activity of azulene derivatives” (Bioorg Med Chem, 2016)
pIC50: −log10 of the molar value. The source made the active and inactive calls.

Columns and labels:
[1] = Cytotoxicity against human U2OS cells assessed as cell viability at highest non-toxic concentration
[2] = tested on: Human immunodeficiency virus 1; assay: Antiretroviral activity against HIV-1 based virus like particles infected in U2OS cells assessed as Gluc activity at highest non-toxic concentration; format: functional
[3] = Selectivity index, ratio of CC50 for human U2OS cells to IC50 for HIV-1 based virus like particles infected in U2OS cells; format: functional
[4] = target: Human immunodeficiency virus type 1 reverse transcriptase (Human immunodeficiency virus 1, UniProt Q72547); assay: Inhibition of recombinant HIV-1 reverse transcriptase using 234 nt long RNA template after 10 mins by liquid scintillation analysis
Outline: (§1)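 Cell-free DNA polymerase assay with recombinant HIV-1 reverse transcriptase (1 unit). Nucleotides: dATP/dGTP/dTTP, cold dCTP and [³³P]dCTP. Enzyme and compound preincubated 10 min at room temperature. Synthesis started with annealed 234-nt RNA template/18-nt DNA primer. Filter-bound radioactivity counted by liquid scintillation. DMSO served as negative control.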

[5] = tested on: Human immunodeficiency virus 1; assay: Antiretroviral activity against HIV-1 based virus like particles infected in U2OS cells; format: functional, organism-based; details: Human immunodeficiency virus 1, U2OS
[6] = target: Human immunodeficiency virus type 1 reverse transcriptase (Human immunodeficiency virus 1) (UniProt Q72547); assay: Inhibition of recombinant HIV-1 reverse transcriptase at 500 uM using 234 nt long RNA template after 10 mins by liquid scintillation analysis; outline: as §1
[7] = Cytotoxicity against human U2OS cells; format: cell-based
Outline: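 Cytotoxicity measured by real-time impedance monitoring (xCELLigence RTCA DP) in U2OS cells kept in IMDM with 10% FBS and Pen/Strep. Compounds tested at several concentrations. Viability compared with 0.5% DMSO vehicle-treated cells. Highest non-toxic concentration defined as the level lowering viability by less than 20%.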

[8] = Selectivity index, ratio of CC50 for human TZM-bl cells to IC50 for HIV-1 infected in TZM-bl cells; format: functional
[9] = Cytotoxicity against human TZM-bl cells; format: cell-based
[10] = tested on: Human immunodeficiency virus 1; assay: Antiretroviral activity against HIV-1 infected in TZM-bl cells after 48 hrs by luciferase assay; details: Human immunodeficiency virus 1, TZM-bl

**Q.** What does the source list for `Clc1cc(Br)c2cccccc1-2`?
**A.** viability [1]: 101%; Activity [2]: 32%

**Q.** For `CCOC(=O)c1c2cccccc-2c(C(=O)OCC)c1O`, which “Ratio CC50/IC50” value [3] is on record?
**A.** 16.4

**Q.** And the pIC50 [4]?
**A.** 3.98

**Q.** And the pIC50 [5]?
**A.** 5.36

**Q.** And the viability [1]?
**A.** 80%

**Q.** What about the inhibition [6] of the same compound?
**A.** Active

**Q.** And the CC50 [7]?
**A.** 72.2 µM

**Q.** What about the “Ratio CC50/IC50” value [8] of the same compound?
**A.** 3

**Q.** What about the Activity [2] of the same compound?
**A.** 3.5%

**Q.** And the CC50 [9]?
**A.** 65 µM

**Q.** What about the pIC50 [10] of the same compound?
**A.** 4.70

**Q.** For `Clc1cc(-c2ccncc2)c2cccccc1-2`, which viability [1] is on record?
**A.** 80%

**Q.** What about the Activity [2] of the same compound?
**A.** 36%

**Q.** For `Clc1cc(N2CCOCC2)c2cccccc1-2`, which viability [1] is on record?
**A.** 80%

**Q.** And the Activity [2]?
**A.** 98%

**Q.** For `c1ccc(-c2cc(-c3ccccc3)c3cccccc2-3)cc1`, which viability [1] is on record?
**A.** 80%

**Q.** And the Activity [2]?
**A.** 124%

**Q.** For `O=C(O)c1cccc(-c2cc(Cl)c3cccccc2-3)c1`, which viability [1] is on record?
**A.** 92%

**Q.** What about the Activity [2] of the same compound?
**A.** 103%

**Q.** Which Activity [2] does the source give for `Cc1ccnc2c1NC(=O)c1cccnc1N2C1CC1` [NEVIRAPINE] here?
**A.** 0.01%

**Q.** With `CCOC(=O)c1ccc(-c2cc(C(=O)OCC)c3cccccc2-3)o1` as the compound, how does the viability [1] read?
**A.** 83%

**Q.** And the Activity [2]?
**A.** 70%

**Q.** What does the source list for `Clc1c2cccccc-2c(Cl)c1-c1cncnc1`?
**A.** viability [1]: 80%; Activity [2]: 141%

**Q.** Which viability [1] does the source give for `N#Cc1cccc(-c2ccc3cccccc2-3)c1` here?
**A.** 80%

**Q.** And the Activity [2]?
**A.** 63%

**Q.** Which viability [1] does the source give for `Clc1cc(-c2ccccc2)c2cccccc1-2` here?
**A.** 88%

**Q.** What about the Activity [2] of the same compound?
**A.** 94%

**Q.** For `Oc1cc2cccccc-2c1`, which “Ratio CC50/IC50” value [3] is on record?
**A.** 12.2

**Q.** What about the pIC50 [5] of the same compound?
**A.** 5.66

**Q.** And the viability [1]?
**A.** 80%

**Q.** And the CC50 [7]?
**A.** 26.8 µM

**Q.** And the “Ratio CC50/IC50” value [8]?
**A.** 7

**Q.** What about the Activity [2] of the same compound?
**A.** 51%

**Q.** And the CC50 [9]?
**A.** 60 µM

**Q.** What about the pIC50 [10] of the same compound?
**A.** 5.07

**Q.** Which viability [1] does the source give for `CCOC(=O)c1ncc(-c2ccc3cccccc2-3)cc1F` here?
**A.** 86%

**Q.** What about the Activity [2] of the same compound?
**A.** 80%

**Q.** For `CCOC(=O)c1c(O)cc2cccccc1-2`, which “Ratio CC50/IC50” value [3] is on record?
**A.** 34.1

**Q.** And the pIC50 [5]?
**A.** 5.00

**Q.** And the viability [1]?
**A.** 89%

**Q.** And the CC50 [7]?
**A.** 344 µM

**Q.** What about the Activity [2] of the same compound?
**A.** 6.4%

**Q.** What about the CC50 [9] of the same compound?
**A.** 260 µM

**Q.** For `Cc1cc(S(=O)(=O)[O-])c2c(C)ccc(C(C)C)cc1-2.[Na+]` [SODIUM GUALENATE], which viability [1] is on record?
**A.** 91%

**Q.** And the Activity [2]?
**A.** 154%

**Q.** What does the source list for `CCOC(=O)c1ccc2cccccc1-2`?
**A.** pIC50 [5]: < 4.12; viability [1]: 85%; Activity [2]: 52%

**Q.** With `Cc1ccc(C(C)C)cc2c(C)ccc1-2` [GUAIAZULEN] as the compound, how does the viability [1] read?
**A.** 106%

**Q.** What about the Activity [2] of the same compound?
**A.** 48%

**Q.** Which viability [1] does the source give for `Brc1cc(Br)c2cccccc1-2` here?
**A.** 96%

**Q.** What about the Activity [2] of the same compound?
**A.** 36%
